Measured values of several laboratories.
Compare with care: the assays were run in different laboratories.
PDGFRA V561D: Platelet-derived growth factor receptor alpha (PDGFRA, Homo sapiens, UniProt P16234, V561D)
PDGFRA: Platelet-derived growth factor receptor alpha (PDGFRA, Homo sapiens, UniProt P16234)
PDGFRA D842V: Platelet-derived growth factor receptor alpha (PDGFRA, Homo sapiens, UniProt P16234, D842V)
PDGFRA T674I: Platelet-derived growth factor receptor alpha (PDGFRA, Homo sapiens, UniProt P16234, T674I)

With `Cc1ccc(C(=O)NCc2ccsc2)cc1C#Cc1cn(C(C)C)c2ncnc(N)c12` the activity vs control was 1% (PDGFRA V561D; enzyme activity; inhibitor; 1 µM).
`O=C(Nc1cnn(-c2csc(C(=O)NC3COC3)c2)c1)Nc1c(F)cccc1Cl` has a remaining activity of 107% (PDGFRA; enzyme activity; inhibitor; 5 µM).
For `CCCOc1ccc(OC)c(F)c1C(=O)c1ccc(C(=O)N[C@@H]2CNC[C@H]2NC(=O)c2ccc3[nH]ncc3c2)cc1`, the remaining activity was 12% (PDGFRA D842V; enzyme activity; inhibitor; 10 µM).
The remaining binding of `CN(C)C(=O)Cn1cc(-c2nc([C@@](C)(c3ccc(-c4cnc(N)nc4)cc3)C3CC3)no2)cn1` is reported as 100% (PDGFRA; cell-free assay; competition with immobilised ligand; 1 µM).
The inhibition of `COc1cc2ncnc(Nc3ccc(Oc4ccccc4)c(C)c3C)c2cc1OC` is reported as 9% (PDGFRA T674I; enzyme activity; inhibitor; 1 µM).
For `Cc1sc(C(=O)NC2COC2)cc1-n1cc(NC(=O)Nc2c(F)cccc2Cl)cn1`, the remaining activity was 114% (PDGFRA; enzyme activity; inhibitor; 10 µM).
With `Cc1cnc(NC2CCOCC2)nc1-n1cnc(C(=O)NC(CN)c2cc(F)cc(Cl)c2)c1` (stereo not shown) the remaining activity was 104% (PDGFRA D842V; enzyme activity; inhibitor; radiometric; 1 µM).
For `Cc1cc(NC(=O)c2cccc3cc(-c4cccc5[nH]nc(N)c45)ccc23)ccc1F`, the activity vs control was 92% (PDGFRA; enzyme activity; inhibitor; 0.1 µM).
The remaining binding of `CCC(=N\O)/C(C)=C/c1ccc(F)cc1` is reported as 78% (PDGFRA; cell-free assay; competition with immobilised ligand; 1 µM).
`O=C1NC(=O)c2cc(Nc3ccc(F)cc3)c(Nc3ccc(F)cc3)cc21` gave a remaining signal of 101% (PDGFRA; cell-free assay; inhibitor; 0.5 µM).
The remaining binding of `C[C@H](c1ccc(F)cc1)N(Cc1cccc(C(=O)O)c1)C(=O)c1cnc2ccccc2c1` is reported as 100% (PDGFRA; cell-free assay; competition with immobilised ligand; 1 µM).
With `COc1cc2ncnc(Nc3ccc(Oc4ccccc4)cc3C)c2cc1OC` the inhibition was 0% (PDGFRA T674I; enzyme activity; inhibitor; 1 µM).
The inhibition of `COc1cc(-c2cc(-c3ccc(N4CCNCC4)cc3)cnc2N)cc(OC)c1OC` is reported as 4% (PDGFRA T674I; enzyme activity; inhibitor; 1 µM).
`CN(C)c1ncnc(-c2ccc3nc(Nc4cc(CN5CCN(C(=O)CC(F)(F)F)CC5)ccn4)[nH]c3c2)c1Cl` has a remaining binding of 61% (PDGFRA; cell-free assay; competition with immobilised ligand; 1 µM).
`Cc1ccc(Nc2nccc(N(C)c3ccc4c(C)n(C)nc4c3)n2)cc1S(N)(=O)=O` gave a remaining signal of 13.9% (PDGFRA; cell-free assay; inhibitor; 0.5 µM).
`CNC(=O)c1cc2c(Oc3ccc(NC(=O)C4(C(=O)Nc5ccc(F)cc5)CC4)cc3)ccnc2cc1OC` gave an inhibition of 101% (PDGFRA V561D; enzyme activity; inhibitor; radiometric; 1 µM).
The remaining activity of `CC(C)(C)c1nc2c(s1)c1nc(N)ncc1c1ccc(NS(=O)(=O)c3c(F)cccc3F)c(F)c12` is reported as 97% (PDGFRA; enzyme activity; inhibitor; radiometric; 1 µM).
For `C[C@@H]1CN(c2cc(-c3nn(C)c4ccc(OC5(C)CC5)cc34)ncn2)C[C@H](C)O1`, the remaining binding was 83% (PDGFRA; cell-free assay; competition with immobilised ligand; 1 µM).
`COc1cc(Nc2cnc(C#N)c(O[C@H](C)CN(C)C)n2)ncc1-c1cnn(C)c1` gave a remaining activity of 60% (PDGFRA; enzyme activity; inhibitor; radiometric; 1 µM).
With `Oc1ccc(-c2nc(-c3ccncc3)c(-c3ccc(F)cc3)[nH]2)cc1` the remaining signal was 98.8% (PDGFRA; cell-free assay; 0.5 µM).
For `COc1ccc2cc(OCC3(C(=O)O)CN(C(=O)c4ccc(F)cc4)C3)ccc2c1`, the remaining binding was 100% (PDGFRA; cell-free assay; competition with immobilised ligand; 1 µM).
`CNC(=O)c1cc(Oc2ccc(NC(=O)Nc3ccc(Cl)c(C(F)(F)F)c3)cc2)ccn1` has an inhibition of 99% (PDGFRA D842V; enzyme activity; inhibitor; 10 µM).
The remaining binding of `Cc1nc(Cc2cccc(C(F)(F)F)c2)sc1-c1ccc(C(N)=O)nc1` is reported as 88% (PDGFRA; cell-free assay; competition with immobilised ligand; 1 µM).
`Cc1ccc(NC(=O)c2ccc(C)c(C(F)(F)F)c2)cc1C#Cc1nn(C2CCC(O)CC2)c2ncnc(N)c12` (stereo not shown) has a remaining signal of 60% (PDGFRA; cell-free assay; inhibitor; 10 µM).
With `O=C1Nc2ccc(Cl)cc2C1=Cc1cc(Cl)c(O)c(Cl)c1` the remaining signal was 70.3% (PDGFRA; cell-free assay; 0.5 µM).
The activity vs control of `FC(F)(F)Oc1cccc(-c2cnc3ccc(-c4ccncc4)nn23)c1` is reported as 49% (PDGFRA; enzyme activity; inhibitor; radiometric; 5 µM).
With `Cc1nccc(COC(=O)N2C[C@@H]3[C@@H](CNC(=O)c4ccc5[nH]nnc5c4)[C@@H]3C2)n1` the remaining binding was 80% (PDGFRA; cell-free assay; competition with immobilised ligand; 1 µM).
`CC/C(=N\NC(=O)NCc1cccc(O)c1)c1ccc(O)c(C)c1O` gave an inhibition of 0.9% (PDGFRA V561D; enzyme activity; inhibitor; 0.1 µM).
